The text below walks through data of PMC12502093 (RSC Advances, 2025).

Values after ≈ are worked out from the molar mass of the structure shown.

What all share (format): cell-based
Experiment [1] relates to C. albicans ATCC 10231. In words: Agar well diffusion test. The conditions noted are these: AWDT; for Zone of inhibition, inhibition scale: C. albicans ATCC 10231; for Zone of inhibition: C. albicans ATCC 10231, average of triplicate. Background: A growth-free zone around the sample is the usual read-out of agar diffusion tests.
Experiment [2] deals with C. albicans ATCC 10231. In words: Minimum inhibitory concentration, C. albicans. To be noted: Candida albicans, ATCC10231, read-out: MIC (mg mL^−1). The procedure, abridged: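 MIC was determined by a previously reported method for compounds selected from the well-diffusion screen and is expressed in mg mL−1. […] For C. albicans, 100 μL of negative cells went onto potato dextrose agar at 25 °C/72 h.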

The subject of a further experiment is A. flavus isolate. The experiment can be described thus: Agar well diffusion test. To be noted: AWDT; for Zone of inhibition: average of triplicate. In short, it runs like this:
(§1)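 Agar well diffusion. Test compounds were placed in wells on agar inoculated with the reference strain or isolate. After incubation, inhibition zone diameters were measured in mm with a caliper. Runs were in triplicate and the zone averaged. Scale: 0 = no inhibition; 0–6 mm (−); 7–11 mm (+); 12–14 mm (++); 15–17 mm (+++).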

For the next experiment, the system named is S. aureus ATCC 25923. The experiment can be described thus: Agar well diffusion test. The conditions noted are these: AWDT; for Zone of inhibition, inhibition scale: S. aureus ATCC 25923; for Zone of inhibition: S. aureus ATCC 25923, average of triplicate. In short, it runs like this: as §1
In the next experiment the test system is E. coli O157 ATCC 700728. In words: Agar well diffusion test. To be noted: AWDT; for Zone of inhibition, inhibition scale: E. coli O157 ATCC 700728; for Zone of inhibition: E. coli O157 ATCC 700728, average of triplicate. The procedure, abridged: as §1

For orientation: MIC means the lowest concentration found to suppress growth.

As for `CC(=O)c1ccc2cc(S(=O)(=O)Nc3ccccc3Cl)ccc2c1` [Compound 5c, 6-Acetyl-N-(2-chlorophenyl)naphthalene-2-sulfonamide], the “Zone of inhibition, inhibition scale” value with C. albicans ATCC 10231 [1] is recorded as “+++ (15–17 mm (+++))”; with A. flavus isolate it was “− (0–6 mm (−))”; in the experiment on S. aureus ATCC 25923, “− (0–6 mm (−))”; in the experiment with E. coli O157 ATCC 700728 it was “++ (12–14 mm (++))”. In addition, the Zone of inhibition in the experiment on C. albicans ATCC 10231 [1] was determined as 16 mm; with A. flavus isolate, 0 mm; in the experiment on S. aureus ATCC 25923, 0 mm; with E. coli O157 ATCC 700728 it was 12 mm. For the same molecule, the MIC in the experiment with C. albicans ATCC 10231 [2] amounted to 20 mg/mL (≈ 55.6 mM).
As to `CC(=O)c1ccc2cc(S(=O)(=O)Nc3cccc(Cl)c3)ccc2c1` [Compound 5d, 6-Acetyl-N-(3-chlorophenyl)naphthalene-2-sulfonamide], the “Zone of inhibition, inhibition scale” value is recorded as “+ (7–11 mm (+))” in the experiment with C. albicans ATCC 10231 [1], “− (0–6 mm (−))” with A. flavus isolate and “− (0–6 mm (−))” with S. aureus ATCC 25923. For the same molecule, the Zone of inhibition in the experiment on C. albicans ATCC 10231 [1] came out at 15 mm; in the experiment with A. flavus isolate, 0 mm; in the experiment on S. aureus ATCC 25923, 0 mm; in the experiment with E. coli O157 ATCC 700728, 10 mm. In addition, the MIC in the experiment with C. albicans ATCC 10231 [2] was 10 mg/mL (≈ 27.8 mM).
Turning to `CC(=O)c1ccc2cc(S(=O)(=O)Nc3ccccc3C)ccc2c1` [Compound 5f, 6-Acetyl-N-(o-tolyl)naphthalene-2-sulfonamide], the “Zone of inhibition, inhibition scale” value in the experiment on C. albicans ATCC 10231 [1] was “+ (7–11 mm (+))”; in the experiment with A. flavus isolate it was “− (0–6 mm (−))”; in the experiment with S. aureus ATCC 25923, “− (0–6 mm (−))”. The Zone of inhibition with C. albicans ATCC 10231 [1] amounted to 12 mm; with A. flavus isolate it was 0 mm; in the experiment on S. aureus ATCC 25923, 0 mm; with E. coli O157 ATCC 700728, 11 mm.
For `COc1ccc(NS(=O)(=O)c2ccc3cc(C(C)=O)ccc3c2)cc1` [Compound 5g, 6-Acetyl-N-(4-methoxyphenyl)naphthalene-2-sulfonamide], the “Zone of inhibition, inhibition scale” value in the experiment with C. albicans ATCC 10231 [1] was “+ (7–11 mm (+))”; in the experiment on A. flavus isolate, “− (0–6 mm (−))”; with S. aureus ATCC 25923 it was “− (0–6 mm (−))”; in the experiment on E. coli O157 ATCC 700728, “++ (12–14 mm (++))”. The Zone of inhibition in the experiment with C. albicans ATCC 10231 [1] worked out at 10 mm; in the experiment on A. flavus isolate, 0 mm; in the experiment on S. aureus ATCC 25923, 0 mm; in the experiment with E. coli O157 ATCC 700728, 12 mm.
For the molecule `CC(=O)c1ccc2cc(S(=O)(=O)NCc3ccccc3)ccc2c1` [Compound 5h, 6-Acetyl-N-benzylnaphthalene-2-sulfonamide], the “Zone of inhibition, inhibition scale” value is “+ (7–11 mm (+))” in the experiment with C. albicans ATCC 10231 [1], “+ (7–11 mm (+))” with A. flavus isolate and “++ (12–14 mm (++))” with S. aureus ATCC 25923. Moreover, the Zone of inhibition is 7 mm in the experiment with C. albicans ATCC 10231 [1], 10 mm with A. flavus isolate, 14 mm in the experiment on S. aureus ATCC 25923 and 10 mm with E. coli O157 ATCC 700728.
